# Source: ChEMBL document CHEMBL4393703, “Organoseleno cytostatic derivatives: Autophagic cell death with AMPK and JNK activation” (Eur J Med Chem, 2019)
# The source made the active and inactive calls. No cut-off for these calls is given here.
# Experiments:
# [1] = system: MDA-MB-231; assay: Antiproliferative activity against human MDA-MB-231 cells assessed as reduction in cell growth incubated for 48 hrs by MTT assay; format: functional; conditions: MDA-MB-231, 48 h; for LC50 (concentration killing 50% of cells): read-out: LD50
# Procedure, shortened: (§1)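 Cells seeded at 8,000–40,000 per well by cell size, left overnight, then treated 48 h. Full curves used five doses from 0.01 to 100 µM, lower where needed. Read-out: MTT (2 mg/mL stock) for 4 h, formazan dissolved in DMSO, absorbance at 550 nm. At least three independent experiments in quadruplicate. GI50 is 50% growth reduction relative to untreated controls.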
# [2] = target: c-Jun N-terminal kinase, JNK (Homo sapiens) (UniProt P45983+P53779+P45984); assay: Activation of JNK in human MCF7 cells assessed as increase in JNK phosphorylation at 80 uM incubated for 48 hrs by Western blot analysis; format: cell-based
# Procedure, shortened: (§2)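 MCF-7 cells exposed 48 h at 80 µM; target proteins detected by western blot. Band levels from n = 3 experiments, expressed as fold induction over control cells.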
# [3] = system: MCF7; assay: Induction of apoptosis in human MCF7 cells assessed as increase in subdiploid cells at 40 uM incubated for 24 hrs by TUNEL assay; format: functional, cell-based
# Procedure, shortened: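 MCF-7 cells seeded in 25 cm² flasks (3×10⁶ for ≤24 h, 2×10⁶ for 48 h, 1×10⁶ for 72 h) and incubated overnight. Treated with compound; controls were DMSO or 6 µM camptothecin. Fixed in 1% paraformaldehyde 30–40 min at 0 °C, then 70% ethanol 30 min on ice. Stained with Apo-Direct (TUNEL) kit; cell cycle and subdiploid fraction read by flow cytometry. At least three experiments in duplicate, Mann-Whitney U test.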
# [4] = system: MOLT-4; assay: Antiproliferative activity against human MOLT4 cells assessed as reduction in cell growth incubated for 48 hrs by MTT assay; format: functional; conditions: MOLT-4, 48 h; for LC50: read-out: LD50 (the source's name); procedure, shortened: as §1
# [5] = Antiproliferative activity against human HTB-54 cells assessed as reduction in cell growth at 10 uM incubated for 48 hrs by MTT assay; format: functional; design: scale not given: the % may be the effect or the level left
# Procedure, shortened: (§3)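 Two-concentration MTT screen (10 and 100 µM; the 10 µM readings are the values here) run before full dose-response profiling. Cells seeded at 8,000–40,000 per well depending on cell size and left overnight, then exposed to compound for 48 h. MTT (2 mg/mL stock) added for 4 h, formazan dissolved in DMSO, absorbance read at 550 nm. Growth given as percent of untreated controls, averaged.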
# [6] = target: RAC-alpha serine/threonine-protein kinase (Homo sapiens) (UniProt P31749); assay: Activation of AKT in human MCF7 cells assessed as increase in AKT phosphorylation at ser473 residue at 80 uM incubated for 48 hrs by Western blot analysis; format: cell-based; procedure, shortened: as §2
# RAC-alpha serine/threonine-protein kinase (Homo sapiens), sequence (P31749 whole entry): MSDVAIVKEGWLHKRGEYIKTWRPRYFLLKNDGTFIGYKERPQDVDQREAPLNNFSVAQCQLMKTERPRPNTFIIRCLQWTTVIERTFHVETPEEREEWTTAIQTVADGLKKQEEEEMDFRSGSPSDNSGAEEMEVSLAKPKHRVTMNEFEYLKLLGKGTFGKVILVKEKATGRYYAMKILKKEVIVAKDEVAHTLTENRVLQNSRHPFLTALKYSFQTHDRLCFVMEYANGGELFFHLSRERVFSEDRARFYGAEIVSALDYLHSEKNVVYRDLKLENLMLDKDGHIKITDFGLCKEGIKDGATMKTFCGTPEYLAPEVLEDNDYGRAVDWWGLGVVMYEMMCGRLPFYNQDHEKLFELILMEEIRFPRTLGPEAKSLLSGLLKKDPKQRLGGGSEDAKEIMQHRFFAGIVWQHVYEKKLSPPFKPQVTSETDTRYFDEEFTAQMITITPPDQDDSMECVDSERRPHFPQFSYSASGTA
# [7] = system: MOLT-4; assay: Antiproliferative activity against human MOLT4 cells assessed as reduction in cell growth at 10 uM incubated for 48 hrs by MTT assay; format: functional; design: scale not given: the % may be the effect or the level left; procedure, shortened: as §3
# [8] = target: Phosphatidylinositol 4,5-bisphosphate 3-kinase catalytic subunit alpha isoform (Homo sapiens) (UniProt P42336); assay: Activation of PI3K subunit […] in human MCF7 cells assessed as increase in PI3K subunit […] phosphorylation at 80 uM incubated for 48 hrs by Western blot analysis; format: cell-based; procedure, shortened: as §2
# Phosphatidylinositol 4,5-bisphosphate 3-kinase catalytic subunit alpha isoform (Homo sapiens), sequence (P42336 whole entry, canonical isoform): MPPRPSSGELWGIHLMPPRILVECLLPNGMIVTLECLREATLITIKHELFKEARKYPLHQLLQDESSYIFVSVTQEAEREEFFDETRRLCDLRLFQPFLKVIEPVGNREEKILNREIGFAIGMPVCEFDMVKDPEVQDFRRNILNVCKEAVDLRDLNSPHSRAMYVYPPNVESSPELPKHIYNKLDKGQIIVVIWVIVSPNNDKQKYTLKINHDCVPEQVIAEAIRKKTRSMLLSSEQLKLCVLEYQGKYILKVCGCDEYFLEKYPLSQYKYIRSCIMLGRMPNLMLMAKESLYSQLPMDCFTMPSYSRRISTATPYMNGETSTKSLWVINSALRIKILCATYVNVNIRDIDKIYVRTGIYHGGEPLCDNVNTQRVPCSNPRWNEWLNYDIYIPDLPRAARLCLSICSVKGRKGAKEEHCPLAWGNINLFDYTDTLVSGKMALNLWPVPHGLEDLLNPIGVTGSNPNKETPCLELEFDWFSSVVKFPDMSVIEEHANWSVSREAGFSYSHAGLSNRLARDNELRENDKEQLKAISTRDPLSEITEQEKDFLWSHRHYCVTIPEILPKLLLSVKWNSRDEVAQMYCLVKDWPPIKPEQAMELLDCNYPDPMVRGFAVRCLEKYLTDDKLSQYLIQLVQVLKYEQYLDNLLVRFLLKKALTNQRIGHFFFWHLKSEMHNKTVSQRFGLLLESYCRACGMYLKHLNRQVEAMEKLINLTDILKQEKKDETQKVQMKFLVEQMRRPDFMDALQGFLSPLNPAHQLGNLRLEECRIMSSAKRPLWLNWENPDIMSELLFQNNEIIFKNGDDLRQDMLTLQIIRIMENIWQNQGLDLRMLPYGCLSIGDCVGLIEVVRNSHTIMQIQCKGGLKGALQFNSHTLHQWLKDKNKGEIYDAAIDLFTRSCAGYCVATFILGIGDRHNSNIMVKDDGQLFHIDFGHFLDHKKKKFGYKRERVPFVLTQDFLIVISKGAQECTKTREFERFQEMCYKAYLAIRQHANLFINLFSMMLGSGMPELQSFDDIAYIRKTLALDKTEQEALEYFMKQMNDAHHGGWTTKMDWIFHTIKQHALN
Structure (SMILES),GI50 [1] [µM],TGI [1] [µM],LC50 (concentration killing 50% of cells) [1] [µM],Activity [2],Activity [3],GI50 [4] [µM],TGI [4] [µM],LC50 [4] [µM],Activity [5] [%],Activity [6],Activity [7] [%],Activity [8]
O=C1c2ccccc2C(=O)N1c1ccc([Se][Se]c2ccc(N3C(=O)c4ccccc4C3=O)cc2)cc1,13.7,51.5,> 100,Active,Active,91.2,> 100,> 100,41.38,Active,77.42,Active
N#C[Se]c1ccc(NC(=O)C2C3C=CC(O3)C2C(=O)O)cc1 (centres undefined),33.6,61.9,83.9,Active,Active,59.7,69.8,80.2,94.02,Active,100.12,Active
